Experimental findings from PubChem BioAssay AID504425 (Johns Hopkins Ion Channel Center, 2011) are described below.

This assay addresses Voltage-dependent T-type calcium channel subunit alpha-1I (Homo sapiens) (UniProt Q9P0X4). Kind of assay: inhibitors of CACNA1I calcium current – automated patch clamp, HEK293 cells, selectivity assay for Cav3.2 inhibitor project, dose response (AID 504425). Conditions: HEK293 Cav3.3, automated patch clamp current; for current change, negative = inhibition: at 30 µM (top of the series). An outline of the steps:
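Timing: compound exposure 3 min; material: Cav3.3-expressing stable HEK293 cell line; probe or stimulus: voltage step, -100 mV to -30 mV, 1 s; measure: % current change relative to pre-compound current in each well; signal: perforated-patch population patch clamp, peak inward current, linear leak subtraction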

Activity calls are given as the source filed them.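 How the source made its calls: active means compound that lowers Cav3.3 T-type calcium current at some tested dose and yields a usable dose response curve; inactive means the rest.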

Voltage-dependent T-type calcium channel subunit alpha-1I (Homo sapiens), sequence (Q9P0X4 whole entry, looked up): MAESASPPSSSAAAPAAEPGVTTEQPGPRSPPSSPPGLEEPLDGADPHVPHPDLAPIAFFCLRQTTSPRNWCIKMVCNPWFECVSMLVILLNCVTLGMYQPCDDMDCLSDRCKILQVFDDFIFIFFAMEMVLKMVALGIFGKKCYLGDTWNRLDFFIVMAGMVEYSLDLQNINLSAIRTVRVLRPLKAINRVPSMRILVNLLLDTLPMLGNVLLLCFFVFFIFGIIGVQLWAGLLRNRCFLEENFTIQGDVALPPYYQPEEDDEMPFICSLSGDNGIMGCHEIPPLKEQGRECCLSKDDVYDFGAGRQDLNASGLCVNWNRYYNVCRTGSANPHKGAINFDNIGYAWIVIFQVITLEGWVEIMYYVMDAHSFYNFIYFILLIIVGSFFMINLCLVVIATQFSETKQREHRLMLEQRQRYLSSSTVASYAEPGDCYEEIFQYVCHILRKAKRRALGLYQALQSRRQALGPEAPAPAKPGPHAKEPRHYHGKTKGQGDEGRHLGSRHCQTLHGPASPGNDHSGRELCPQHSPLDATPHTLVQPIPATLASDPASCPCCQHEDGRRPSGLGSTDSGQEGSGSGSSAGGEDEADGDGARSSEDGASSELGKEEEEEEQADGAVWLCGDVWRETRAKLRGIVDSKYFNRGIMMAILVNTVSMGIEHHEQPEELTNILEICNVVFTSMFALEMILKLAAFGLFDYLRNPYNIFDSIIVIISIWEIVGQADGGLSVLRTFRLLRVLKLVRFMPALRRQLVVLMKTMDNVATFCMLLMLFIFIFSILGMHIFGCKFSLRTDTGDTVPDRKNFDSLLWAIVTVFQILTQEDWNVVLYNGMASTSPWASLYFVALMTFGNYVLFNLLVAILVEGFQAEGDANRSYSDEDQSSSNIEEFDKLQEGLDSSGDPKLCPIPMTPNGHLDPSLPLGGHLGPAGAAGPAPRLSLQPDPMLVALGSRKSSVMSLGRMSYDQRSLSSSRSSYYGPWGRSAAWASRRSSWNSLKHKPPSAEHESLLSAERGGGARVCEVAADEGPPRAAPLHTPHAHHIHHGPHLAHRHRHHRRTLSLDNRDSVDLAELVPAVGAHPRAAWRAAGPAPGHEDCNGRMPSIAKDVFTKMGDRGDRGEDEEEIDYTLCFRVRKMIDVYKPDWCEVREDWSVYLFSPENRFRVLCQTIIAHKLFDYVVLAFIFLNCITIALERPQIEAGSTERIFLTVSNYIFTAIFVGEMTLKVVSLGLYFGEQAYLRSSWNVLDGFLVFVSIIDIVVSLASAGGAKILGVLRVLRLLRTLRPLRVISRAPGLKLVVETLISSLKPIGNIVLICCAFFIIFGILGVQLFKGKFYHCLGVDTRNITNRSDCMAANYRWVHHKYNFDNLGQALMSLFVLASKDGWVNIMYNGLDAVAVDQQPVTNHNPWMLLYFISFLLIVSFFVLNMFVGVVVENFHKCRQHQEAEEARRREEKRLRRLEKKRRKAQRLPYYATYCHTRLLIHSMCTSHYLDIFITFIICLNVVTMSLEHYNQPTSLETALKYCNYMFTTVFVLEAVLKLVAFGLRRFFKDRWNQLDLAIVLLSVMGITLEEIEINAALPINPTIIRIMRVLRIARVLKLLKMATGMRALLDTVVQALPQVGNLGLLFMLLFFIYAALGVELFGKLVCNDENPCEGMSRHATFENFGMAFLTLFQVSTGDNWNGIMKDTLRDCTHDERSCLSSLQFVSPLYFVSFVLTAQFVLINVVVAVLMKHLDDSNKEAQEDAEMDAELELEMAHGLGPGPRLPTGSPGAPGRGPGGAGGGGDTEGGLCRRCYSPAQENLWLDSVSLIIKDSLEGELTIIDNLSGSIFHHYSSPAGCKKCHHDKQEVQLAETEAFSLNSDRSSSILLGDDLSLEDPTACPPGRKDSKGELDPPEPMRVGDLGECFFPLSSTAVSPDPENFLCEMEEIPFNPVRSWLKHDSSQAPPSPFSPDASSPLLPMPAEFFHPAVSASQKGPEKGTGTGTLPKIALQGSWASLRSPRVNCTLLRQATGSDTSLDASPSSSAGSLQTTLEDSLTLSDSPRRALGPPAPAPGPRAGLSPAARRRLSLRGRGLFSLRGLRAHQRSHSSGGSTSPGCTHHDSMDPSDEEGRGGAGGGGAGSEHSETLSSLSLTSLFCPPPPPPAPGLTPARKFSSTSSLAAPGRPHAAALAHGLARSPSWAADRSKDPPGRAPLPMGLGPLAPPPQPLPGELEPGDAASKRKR

Take `CC(C)(C)CCN1C[C@@H]2C(CNC(=O)c3cc(Cl)cc(Cl)c3)[C@@H]2C1` (some centres undefined): the IC50 was 0.275 µM.

For `CC(C)(C)Cc1nnc(NC(=O)COc2ccc(Cl)cc2Cl)o1`, the “current change, negative = inhibition” value was “inactive”.

For the compound `O=C(COc1ccc(F)cc1Cl)Nc1nnc(-c2ccc(F)c(F)c2)o1`, the IC50 was 11 µM.

`Cc1ccc(-c2nnc(NC(=O)COc3ccc(F)cc3Cl)o2)cc1C`: the “current change, negative = inhibition” value is “inactive”.

What is called IC50 is the concentration that inhibits the measured activity by half.
